# Rows were chosen to be rich in hits. Some 1.5% of all compounds tested hit in one or more screens of this group.
# Wee1 stabilizer – blocks degradation of human Wee1 kinase | P30291 | HeLa Luc-Wee1K328M stability, luciferase luminescence; 100% = proteasome inhibitor MG132 effect | reporter increase, % at 5 µM | 220,000 tested, 1.2% active;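 active means activation above the mean of all tested compounds plus 3 SD, set per screening run, cut at about 8.8% in these data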;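 further: cells exposed to compound for 20 h before luminescence read; 0% = DMSO alone and 100% = MG132 at 30 µM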
# Mdm2 ligase inh – blocks human Mdm2 ubiquitin ligase activity; cell-based MDM2 ubiquitination luciferase reporter, 2 h; 0 = plate control, 100 = twice control, blank-subtracted; signal enhancement, % at 5 µM; 210,000 tested, 0.11% active;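 active means signal enhancement of 30% or more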;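 further: luminescence tracks abundance of the self-degrading MDM2-luciferase fusion protein; higher signal means inhibition of MDM2 E3 ligase activity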
# Target sequence (Q00987 whole entry, looked up, the tested form may be a part): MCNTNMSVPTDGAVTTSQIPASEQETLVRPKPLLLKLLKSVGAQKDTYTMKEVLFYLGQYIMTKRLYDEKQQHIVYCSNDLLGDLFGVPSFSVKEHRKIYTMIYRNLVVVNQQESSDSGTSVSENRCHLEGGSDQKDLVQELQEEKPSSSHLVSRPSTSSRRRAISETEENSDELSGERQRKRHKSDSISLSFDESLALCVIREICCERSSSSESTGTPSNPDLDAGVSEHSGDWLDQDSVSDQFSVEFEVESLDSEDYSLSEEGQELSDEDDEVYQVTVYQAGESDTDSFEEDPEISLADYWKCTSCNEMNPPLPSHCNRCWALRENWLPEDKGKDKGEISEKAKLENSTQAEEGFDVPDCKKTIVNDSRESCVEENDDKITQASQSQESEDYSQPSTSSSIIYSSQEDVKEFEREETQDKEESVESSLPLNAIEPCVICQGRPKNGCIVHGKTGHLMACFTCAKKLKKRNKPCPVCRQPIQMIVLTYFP
#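 Buffer or medium: Cells held in DMEM | Assay system: Stable mammalian line carrying autodegrading MDM2–luciferase fusion reporter | Quantity: 2000 cells/well | Times: 4 h settle plus 2 h compound, 37 °C | Doses: One concentration, 5 µM, with 0.2% DMSO | Technique: Luminescence with SteadyLite reagent, 15 min at room temperature | Benchmarks: Plate controls and plate blanks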
# Hsp70 activator – transcriptional activators of Hsp70. HeLa Hsp70 promoter luciferase reporter, luminescence; scaled: vehicle 0, proteasome-inhibitor control 100%. activation, % at 10 µM. 200,000 tested, 0.04% active. AID 1203;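 active means activation above the mean across all tested compounds plus 3 SD, cutoff set per campaign, cut at about 5.5% in these data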;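 further: 100% = MG132 at 30 µM as the positive control and 0% = DMSO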
# Pf gamet viab – inhibitors of late stage P. falciparum gametocyte viability | inhibition, % at 10.9 µM | 150,000 tested, 0.065% active | AID 743093 | P. falciparum stage V gametocytes, ATP luminescence, 24 h;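 active means inhibition above the mean plus 3 SD of compounds within the control limits, set per campaign, cut at about 38% in these data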;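 further: 0% = DMSO wells and 100% = medium only without gametocytes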
# m-calpain inh – blocks pig calpain II enzyme activity. inhibition, % at 16 µM. purified calpain II, fluorogenic peptide substrate, 30 min. AID 1236. 220,000 tested, 0.37% active;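 active means inhibition above about 50%, limit read from the data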
# Wee1 stab conf – confirmation of human Wee1 degradation inhibitors; activation, % at 5 µM; HeLa Luc-Wee1K328M degradation, luminescence; vehicle 0%, proteasome-blocked wells 100%; 1,100 tested, 4% active; shares compounds with Wee1 stabilizer; in the data active means activation above about 8.9%
# * = called active by the depositor; i = inactive; · = no result given.
SMILES,Wee1 stabilizer,Mdm2 ligase inh,Hsp70 activator,Pf gamet viab,m-calpain inh,Wee1 stab conf
c1ccc(C2Nc3ccccc3-c3nc4ccccc4n32)cc1 (stereo not given),15*,-19,0,-18,-489,-3
CCOC(=O)c1cn[nH]c1NC(=S)Nc1ccc(OC)cc1,12*,-68,·,3,8,-6
Cc1ccc2c(COC(=O)c3n[nH]c4ccccc34)cc(=O)oc2c1,14*,-10,0,16,-62,-1
COc1ccc(C(=O)COC(=O)c2ccc(N(C)C)cc2)cc1,-2,0,0,7,-20,·
CCOC(=O)CN1C(=O)CC(c2ccccc2)C1=O (stereo not given),·,·,·,13,·,·
COc1ccc(/C=N\Nc2ccccn2)c(OC)c1,·,·,·,0,·,·
CCOC(=O)COc1ccc(C2NC(C(=O)O)CS2)cc1 (stereo not given),1,-9,0,·,-24,·
COc1ccc(-c2csc(NC(C)c3nc4cc(Cl)c(Cl)cc4n3CCCO)n2)cc1 (stereo not given),·,·,·,3,·,·
c1ccc(-n2cnnc2SCc2cn3ccsc3n2)cc1,13*,-2,0,10,-1,1
CCC(C)NCCOc1ccc(C)cc1[N+](=O)[O-] (stereo not given),25*,-21,0,-10,11,0
Cc1nonc1C1CCCN1Cc1cn[nH]c1-c1ccc2c(c1)OCO2 (stereo not given),0,-14,0,9,9,·
CC(C)c1ccc(N2C(=O)CC(Sc3ncccn3)C2=O)cc1 (stereo not given),·,·,·,4,·,·
[N-]=[N+]=NCC/C=C\C1NS(=O)(=O)OCC1O (stereo not given),·,·,·,7,·,·
CCCS(=O)(=O)N1CCN(S(=O)(=O)c2ccccc2[N+](=O)[O-])CC1,11*,-10,0,-12,12,-1
CC(=O)c1cccc(NC(=O)C2CC(c3ccc(F)cc3)=NO2)c1 (stereo not given),26*,-12,0,·,-2,-3
CCC(C)c1ccc(NC(=S)NCc2ccccc2OC)cc1 (stereo not given),17*,-1,0,-1,11,2
CN(CCO)CC(O)CN(c1ccccc1)c1ccccc1 (stereo not given),-1,-52,·,-15,19,·
O=C(c1ccc(Cl)cc1)C1CCCN(C(=O)c2csnn2)C1 (stereo not given),16*,5,0,-25,-15,0
COc1ccc(-c2nc(CCl)cs2)cc1,12*,-11,0,25,-12,3
Cc1ccc(Cn2c(=O)c3ccccc3n3nc(C)cc23)cc1,-3,-16,0,·,-41,·
Cc1cc(C)n(CCOc2ccc(Cl)cc2Cl)n1,11*,-11,0,4,19,-2
Cc1ccsc1/C=C1/CN(C)Cc2c1nc1ccccc1c2C(=O)O,11*,-9,·,-1,-13,-1
CCCC(=O)Nc1ccc2c(c1)nc(CN1CCCCC1)n2C,16*,-1,0,7,-8,5
O=C(Nc1cccnc1)c1sc2cccc(F)c2c1Cl,15*,-8,0,-9,4,-1
N#Cc1nc(COc2ccc(Cl)cc2)oc1N1CCN(Cc2ccccc2)CC1,1,-3,0,5,25,·
SMILES,Wee1 stabilizer,Mdm2 ligase inh,Hsp70 activator,Pf gamet viab,m-calpain inh,Wee1 stab conf
Cc1ccccc1OCC(=O)OCn1nnc2ccccc2c1=O,13*,-12,·,-5,4,0
C#CCNC(=O)C1=C[C@H](C(C)(C)C)C[C@H](OCCCCO)O1,·,·,·,16,·,·
CC(C)CNC(=O)CN(C1CCCCC1)S(=O)(=O)c1ccccc1,11*,-5,0,·,1,-1
CCOc1ccc(NC(=O)CSc2ncn[nH]2)c([N+](=O)[O-])c1,0,-18,0,·,-2,·
O=S(=O)(c1ccccc1)[C@@]1(c2ccccc2)C[C@@H]2ON=C(c3cccc(-c4ccccc4)c3)[C@@H]2C1,·,·,·,-40,·,·
CCOc1ccccc1-n1nnnc1SCC(=O)O,-4,·,·,-7,-19,·

# Screens deposited in PubChem by several laboratories.
